Assay results published in ChEMBL document CHEMBL1127859, “Selective inhibition of trypanosomal glyceraldehyde-3-phosphate dehydrogenase by protein structure-based design: toward new drugs for the treatment of sleeping sickness” (J Med Chem, 1994).

Experiments:
[1] = Tested for the inhibitory activity against Glycosomal glyceraldehyde 3-phosphate dehydrogenase (gGAPDH) of Trypanosoma brucei
Procedure, shortened: (§1)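 Recombinant glycosomal GAPDH overexpressed in E. coli and purified. Started with enzyme. Initial rates compared with a 5% DMSO control; NADH absorbance interference checked without enzyme. IC50 from ≥5 concentrations giving 5–80% inhibition.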

[2] = target: Glyceraldehyde-3-phosphate dehydrogenase (Homo sapiens, UniProt P04406); assay: Tested for the inhibitory activity against Glycosomal glyceraldehyde 3-phosphate dehydrogenase (gGAPDH) of human erythrocyte
Sequence of Glyceraldehyde-3-phosphate dehydrogenase (P04406 whole entry): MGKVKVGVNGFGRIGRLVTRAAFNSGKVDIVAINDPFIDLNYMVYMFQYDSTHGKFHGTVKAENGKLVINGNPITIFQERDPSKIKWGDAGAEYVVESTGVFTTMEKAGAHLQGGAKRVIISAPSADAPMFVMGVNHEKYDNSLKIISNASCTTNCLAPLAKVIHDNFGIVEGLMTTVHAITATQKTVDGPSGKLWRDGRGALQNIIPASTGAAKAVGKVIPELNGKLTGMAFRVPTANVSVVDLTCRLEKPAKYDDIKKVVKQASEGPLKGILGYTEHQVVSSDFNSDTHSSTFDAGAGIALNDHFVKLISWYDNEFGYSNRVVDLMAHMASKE

[3] = Tested for the inhibitory activity against Glycosomal glyceraldehyde 3-phosphate dehydrogenase (gGAPDH) of Leishmania mexicana; procedure, shortened: as §1
[4] = Tested for the inhibitory activity against Glycosomal glyceraldehyd 3-phosphate dehydrogenase (gGAPDH) of Trypanosoma brucei
Procedure, shortened: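 Recombinant T. brucei gGAPDH expressed in E. coli. Reaction started with enzyme; NADH absorbance read. Activity from initial rates versus a DMSO-only control. IC50 from at least five inhibitor concentrations giving 5–80% inhibition.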

| SMILES | IC50 [1] [mM] | IC50 [2] [mM] | IC50 [3] [mM] | IC50 [4] [mM] |
| --- | --- | --- | --- | --- |
| Nc1ncnc2c1ncn2[C@@H]1O[C@H](CO)[C@@H](O)[C@H]1NC(=O)c1ccccc1 | 6 | > 10 | 3.3 | – |
| Nc1ncnc2c1ncn2[C@@H]1O[C@H](CO)[C@@H](O)[C@H]1NC(=O)c1cccs1 | 5 | > 10 | 2.4 | – |
| COc1cccc(C(=O)N[C@@H]2[C@H](O)[C@@H](CO)O[C@H]2n2cnc3c(N)ncnc32)c1 | 2.2 | > 10 | 0.3 | – |
| Cc1nc(N)c2ncn([C@@H]3O[C@H](CO)[C@@H](O)[C@H]3O)c2n1 [2-METHYLADENOSINE] | 8 | > 10 | 6 | – |

More lines, in order of falling IC50 [2], values ahead:

| IC50 [1] [mM] | IC50 [2] [mM] | IC50 [3] [mM] | IC50 [4] [mM] | SMILES |
| --- | --- | --- | --- | --- |
| 100 | 35 | 50 | – | Nc1ncnc2c1ncn2[C@@H]1O[C@H](CO)[C@@H](O)[C@H]1O [ADENOSINE] |
| 10 | 10 | – | – | Nc1ncnc2c1nc(-c1ccccc1)n2[C@@H]1O[C@H](CO)[C@@H](O)[C@H]1O |
| – | 1.3 | 0.5 | 0.6 | Nc1ncnc2c1nc(-c1cccs1)n2[C@@H]1O[C@H](CO)C(O)[C@H]1O (single isomer, unassigned) |
